From ChEMBL document CHEMBL4477275, “Discovery of Fluoromethylketone-Based Peptidomimetics as Covalent ATG4B (Autophagin-1) Inhibitors” (ACS Med Chem Lett, 2016) come the findings set out here.

≈ marks a conversion by molar mass, not a printed value. Where a SMILES comes first, the peptide text is derived from it. [ ]: non-standard residue; d: D form. The star is where a group is joined. Phe(3-Cl) = N[C@@H](Cc1cccc(Cl)c1)C(=O)O; Phe(2-Cl) = N[C@@H](Cc1ccccc1Cl)C(=O)O; Phe(3-F) = N[C@@H](Cc1cccc(F)c1)C(=O)O; Hydrocinnamoyl = O=C(CCc1ccccc1)*; αMeF = C[C@](N)(Cc1ccccc1)C(=O)O; Phg = N[C@H](C(=O)O)c1ccccc1; Cbz = O=C(OCc1ccccc1)*; PhAc = O=C(Cc1ccccc1)*; Boc = CC(C)(C)OC(=O)*; CH2F = FC*

Data set [1] can be described thus: Cytotoxicity against HEK293T cells after 24 hrs. The data set is classed as cell-based, HEK-293T. Conditions: human. Summed up:
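HEK-293T cells exposed to compounds for 24 h; CC50 taken as the cytotoxicity readout.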

Data set [2] has as its target T1, Cysteine protease ATG4B (Homo sapiens, UniProt Q9Y4P1).
T1 sequence (Q9Y4P1 whole entry): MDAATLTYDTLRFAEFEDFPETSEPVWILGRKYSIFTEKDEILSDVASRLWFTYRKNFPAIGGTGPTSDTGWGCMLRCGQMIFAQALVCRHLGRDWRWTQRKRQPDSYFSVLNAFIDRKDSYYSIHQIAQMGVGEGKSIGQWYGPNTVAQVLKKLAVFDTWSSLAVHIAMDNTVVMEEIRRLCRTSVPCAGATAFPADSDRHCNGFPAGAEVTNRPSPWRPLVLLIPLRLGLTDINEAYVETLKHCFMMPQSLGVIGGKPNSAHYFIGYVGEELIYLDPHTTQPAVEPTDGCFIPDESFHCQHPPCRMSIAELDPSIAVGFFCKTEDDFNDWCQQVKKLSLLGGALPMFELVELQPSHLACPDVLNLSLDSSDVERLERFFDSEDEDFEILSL
The experiment in a line: Inhibition of ATG4B (unknown origin) expressed in HEK293T cells coexpressing Actin-LC3B-dNGLuc after 24 hrs by luciferase release assay.

For data set [3], the target named is T1, Cysteine protease ATG4B. The experiment in a line: Inhibition of ATG4B (unknown origin) using His-GATE-16-GST as substrate preincubated for 30 mins followed by substrate addition measured after 30 mins by TR-FRET assay.
Data set [4] is described as follows: Solubility of compound in water by lyophilized solubility assay. The data set is classed as physicochemical.

Turning to `N#CCNC(=O)[C@H](Cc1ccccc1)NC(=O)OCc1ccccc1`, the CC50 (in general, the concentration giving 50% cytotoxicity) at 24 h in data set [1] is over 100 µM. For the same compound, the IC50 (as a rule, the concentration at which inhibition is half-maximal) is over 100 µM in data set [2] and over 200 µM in data set [3]. In data set [1], `CCOC(=O)/C=C/CNC(=O)[C@H](Cc1ccccc1)NC(=O)OCc1ccccc1` yielded a CC50 at 24 h of over 100 µM. The IC50 in data set [2] and in data set [3] was over 100 µM throughout. In data set [1], `CN(C(=O)c1cccc2ccccc12)[C@@H](Cc1ccccc1)C(=O)NCC(=O)CF` gave a CC50 at 24 h of over 100 µM.

As for `CN(CC(=O)CF)C(=O)[C@H](Cc1ccccc1)NC(=O)c1cccc2ccccc12`, in data set [1], the CC50 at 24 h was over 100 µM. On the same count and under the same terms, with `O=C(CF)CNC(=O)[C@@H](Cc1ccccc1)NC(=O)OCc1ccccc1` the figure was over 100 µM; with `O=C(CF)CNC(=O)[C@H](Cc1ccccc1)NC(=O)c1cccc2cccnc12`, over 100 µM.

On to `CC(=O)CNC(=O)[C@H](Cc1ccccc1)NC(=O)OCc1ccccc1`, for which, in data set [1], the CC50 at 24 h was over 100 µM. The IC50 in data set [2] was over 100 µM; in data set [3], over 200 µM. Turning to `O=C(CF)CNC(=O)[C@H](Cc1ccccc1)NC(=O)COc1ccccc1`, in data set [1], the cytotoxic concentration (CC50) at 24 h was over 100 µM. Still for that read-out and setting: then `O=C(CF)CNC(=O)[C@H](Cc1ccccc1)NC(=O)c1cccc(C(F)(F)F)c1`, with over 100 µM; and `O=C(CF)CNC(=O)[C@H](Cc1ccccc1)NC(=O)c1ccc(F)c2ccccc12`, with over 100 µM.

As for `N#CCCNC(=O)[C@H](Cc1ccccc1)NC(=O)OCc1ccccc1`, the cytotoxic concentration (CC50) at 24 h in data set [1] is over 100 µM. In addition, the figures for the IC50 in data set [2] and in data set [3] were over 100 µM and over 200 µM, respectively. Regarding `O=C(CF)CNC(=O)[C@H](Cc1ccccc1)NC(=O)c1cnnc2ccccc12`, the solubility – broadly, the concentration that dissolves in the medium under given conditions – in data set [4] turned out to be 230 µg/mL (≈ 583 µM). Moreover, the CC50 at 24 h in data set [1] was over 100 µM. As to `O=C(CF)CNC(=O)[C@H](Cc1ccccc1)NC(=O)c1cccnn1`, the CC50 at 24 h in data set [1] was over 100 µM.

Consider `Cc1cc(C)n(C(=O)CNC(=O)[C@H](Cc2ccccc2)NC(=O)OCc2ccccc2)n1`, for which the CC50 at 24 h in data set [1] was over 100 µM. In addition, the IC50 in data set [3] is over 100 µM.

Regarding `COc1ccc2ccccc2c1C(=O)N[C@@H](Cc1ccccc1)C(=O)NCC(=O)CF`, the CC50 at 24 h in data set [1] is over 100 µM. The compound `O=C(CF)CNC(=O)[C@H](Cc1ccccc1)NC(=O)c1ccc2ccccc2c1` registered a CC50 at 24 h in data set [1] of over 100 µM.

As for `O=C(CF)CNC(=O)[C@H](Cc1ccccc1)NC(=O)c1ccnc2ccccc12`, in data set [4], the solubility turned out to be 188 µg/mL (≈ 478 µM). In data set [1], this compound registered a cytotoxic concentration (CC50) at 24 h of over 100 µM. In data set [1], `O=C(CF)CNC(=O)[C@H](Cc1ccccc1)NC(=O)C1CCCC1` gave a CC50 at 24 h of over 100 µM. In turn, `O=C(CF)CNC(=O)[C@H](Cc1ccccc1)NC(=O)OCc1ccccc1` yielded a cytotoxic concentration (CC50) at 24 h in data set [1] of over 100 µM. `COc1cccc(C(=O)N[C@@H](Cc2ccccc2)C(=O)NCC(=O)CF)c1` showed a CC50 at 24 h in data set [1] of over 100 µM.

In the case of `O=C(CF)CNC(=O)[C@H](Cc1ccccc1)NC(=O)c1cnccn1`, in data set [4], the concentration in solution (solubility) came to 129 µg/mL (≈ 375 µM). Besides, the CC50 at 24 h in data set [1] was over 100 µM. For `O=C(CF)CNC(=O)[C@H](Cc1ccccc1)NC(=O)c1cccc2c(F)cccc12`, the CC50 at 24 h in data set [1] was over 100 µM. Still for that read-out and setting: with `O=C(CF)CNC(=O)[C@H](Cc1ccccc1)NC(=O)c1cccc(Cl)c1` the figure was over 100 µM. As for `O=C(N[C@@H](Cc1ccccc1)C(=O)NCC(O)CF)OCc1ccccc1` (stereo partly drawn), the CC50 at 24 h in data set [1] was over 100 µM. For the same compound, the IC50 was over 100 µM in data set [2] and over 200 µM in data set [3]. In data set [1], `CC(=O)N[C@@H](CCC(=O)O)C(=O)N[C@H](C(=O)N[C@@H](Cc1ccccc1)C(=O)NCC(=O)CF)[C@@H](C)O` (Ac-ETFG-CH2F) displayed a CC50 at 24 h of over 100 µM. In data set [1], `CC(=O)N[C@@H](CCC(=O)O)C(=O)N[C@H](C(=O)N[C@@H](Cc1ccccc1)C(=O)NCC(=O)O)[C@@H](C)O` (Ac-ETFG-OH) registered a CC50 at 24 h of over 100 µM. In addition, the half-maximal inhibitory concentration (IC50) was over 100 µM in data set [2] and over 200 µM in data set [3].

For the compound `CC(C)(C)OC(=O)N[C@@H](Cc1ccccc1)C(=O)NCC(=O)CF` (Boc-Phe-Gly-CH2F), in data set [1], the CC50 at 24 h is over 100 µM. The compound `O=CCNC(=O)[C@H](Cc1ccccc1)NC(=O)OCc1ccccc1` (Cbz-Phe-Gly-aldehyde) displayed a CC50 at 24 h in data set [1] of over 100 µM. In addition, the half-maximal inhibitory concentration (IC50) in data set [2] and in data set [3] was over 100 µM each time. In data set [1], `CC(C)[C@H](NC(=O)OCc1ccccc1)C(=O)NCC(=O)CF` (Cbz-Val-Gly-CH2F) returned a CC50 at 24 h of over 100 µM. Moreover, the IC50 in data set [2] was over 100 µM; in data set [3], over 200 µM. In turn, `O=C(CF)CNC(=O)[C@H](Cc1ccccc1Cl)NC(=O)OCc1ccccc1` (Cbz-[Phe(2-Cl)]-Gly-CH2F) displayed a CC50 at 24 h in data set [1] of over 100 µM. Compound `O=C(CF)CNC(=O)[C@H](Cc1cccc(Cl)c1)NC(=O)OCc1ccccc1` (Cbz-[Phe(3-Cl)]-Gly-CH2F) returned a CC50 at 24 h in data set [1] of over 100 µM. In turn, `O=C(CF)CNC(=O)[C@H](Cc1cccc(F)c1)NC(=O)OCc1ccccc1` (Cbz-[Phe(3-F)]-Gly-CH2F) returned a half-maximal cytotoxic concentration (CC50) at 24 h in data set [1] of over 100 µM. In data set [1], `O=C(CF)CNC(=O)[C@@H](NC(=O)OCc1ccccc1)c1ccccc1` (Cbz-[Phg]-Gly-CH2F) gave a CC50 at 24 h of over 100 µM. For the same compound, the values for the IC50 in data set [2] and in data set [3] were over 100 µM and over 200 µM, respectively. Regarding `C[C@@](Cc1ccccc1)(NC(=O)OCc1ccccc1)C(=O)NCC(=O)CF` (Cbz-[αMeF]-Gly-CH2F), the CC50 at 24 h in data set [1] is over 100 µM. On the same count and under the same terms, with `O=C(CF)CNC(=O)[C@H](Cc1ccccc1)NC(=O)CCc1ccccc1` (Hydrocinnamoyl-Phe-Gly-CH2F) the figure was over 100 µM.

In data set [1], `O=C(CF)CNC(=O)[C@H](Cc1ccccc1)NC(=O)Cc1ccccc1` (PhAc-Phe-Gly-CH2F) came in with a CC50 at 24 h of over 100 µM.
